In brackets after ≈: the same amount, converted by molar mass.
Assays:
Format in all cases: functional
Streptococcus pyogenes [1] = assay: Antibacterial activity against MLS-resistant Streptococcus pyogenes 01-968 expressing inducible ermB gene assessed as reduction in microbial growth by CLSI based two-fold broth dilution method
Streptococcus pyogenes [2] = assay: Bactericidal activity against Streptococcus pyogenes 12-207 expressing mef gene pretreated followed by subculture in absence of compound measured after 24 hrs
Summary of the method: (§1)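 Isolates were identified by 16S rDNA sequencing. MIC was determined by CLSI-recommended two-fold broth dilution. For MBC, samples from 1–8 fold MIC were transferred to culture medium and subcultured for 24 h without antibiotic.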

Streptococcus pyogenes [3] = assay: Antibacterial activity against MLS-resistant Streptococcus pyogenes 12-206 expressing constitutive ermA gene assessed as reduction in microbial growth by CLSI based two-fold broth dilution method
Streptococcus pneumoniae [4] = assay: Bactericidal activity against erythromycin-susceptible Streptococcus pneumoniae ATCC49619 pretreated followed by subculture in absence of compound measured after 24 hrs; summary of the method: as §1
Streptococcus pneumoniae [5] = assay: Bactericidal activity against penicillin-susceptible Streptococcus pneumoniae PU 09 expressing mef gene pretreated followed by subculture in absence of compound measured after 24 hrs; summary of the method: as §1
Streptococcus pneumoniae [6] = assay: Antibacterial activity against penicillin-susceptible Streptococcus pneumoniae PU 09 expressing mef gene assessed as reduction in microbial growth by CLSI based two-fold broth dilution method
Streptococcus pyogenes [7] = assay: Selectivity ratio of MBC to MIC for MLS-resistant Streptococcus pyogenes 01-968 expressing inducible ermB gene
Summary of the method: (§2)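 MBC/MIC ratio. MIC was measured by CLSI standard two-fold broth dilution. MBC was measured by transferring samples at 1–8 fold MIC to culture medium and subculturing for 24 h without antibiotic. Isolates were identified by 16S rDNA sequencing.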

Moraxella catarrhalis [8] = assay: Selectivity ratio of MBC to MIC for erythromycin-susceptible Moraxella catarrhalis 13L332; summary of the method: as §1
Streptococcus pneumoniae [9] = assay: Selectivity ratio of MBC to MIC for penicillin-susceptible Streptococcus pneumoniae PU 09 expressing mef gene; summary of the method: as §1
Streptococcus pyogenes [10] = assay: Bactericidal activity against MLS-resistant Streptococcus pyogenes 01-968 expressing inducible ermB gene pretreated followed by subculture in absence of compound measured after 24 hrs
Summary of the method: (§3)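 MBC assay. Following MIC determination by CLSI standard two-fold broth dilution, samples at 1–8 fold MIC were transferred to fresh culture medium. They were subcultured for 24 h without antibiotic. Isolates were identified by 16S rDNA sequencing. S. aureus ATCC 29213 was used as a control strain.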

Streptococcus pyogenes [11] = assay: Antibacterial activity against Streptococcus pyogenes 12-207 expressing mef gene assessed as reduction in microbial growth by CLSI based two-fold broth dilution method
Streptococcus pneumoniae [12] = assay: Bactericidal activity against Streptococcus pneumoniae 07P390 expressing constitutive ermB gene pretreated followed by subculture in absence of compound measured after 24 hrs; summary of the method: as §1
Staphylococcus aureus [13] = assay: Antibacterial activity against MLS-resistant Staphylococcus aureus PU 20 expressing constitutive ermC gene assessed as reduction in microbial growth by CLSI based two-fold broth dilution method
Streptococcus pneumoniae [14] = assay: Selectivity ratio of MBC to MIC for Streptococcus pneumoniae 07P390 expressing constitutive ermB gene; summary of the method: as §1
Staphylococcus aureus [15] = assay: Selectivity ratio of MBC to MIC for MLS/methicillin-resistant Staphylococcus aureus PU 32 expressing inducible ermA gene; summary of the method: as §2
Moraxella catarrhalis [16] = assay: Antibacterial activity against erythromycin-susceptible Moraxella catarrhalis 13L332 assessed as reduction in microbial growth by CLSI based two-fold broth dilution method
Streptococcus pneumoniae [17] = assay: Antibacterial activity against erythromycin-susceptible Streptococcus pneumoniae ATCC49619 assessed as reduction in microbial growth by CLSI based two-fold broth dilution method
Streptococcus pyogenes [18] = assay: Bactericidal activity against MLS-resistant Streptococcus pyogenes 12-206 expressing constitutive ermA gene pretreated followed by subculture in absence of compound measured after 24 hrs; summary of the method: as §3
Haemophilus influenzae [19] = assay: Bactericidal activity against azithromycin-susceptible Haemophilus influenzae ATCC 49247 pretreated followed by subculture in absence of compound measured after 24 hrs; summary of the method: as §1
Staphylococcus aureus [20] = assay: Antibacterial activity against MLS-resistant Staphylococcus aureus PU 32 expressing inducible ermA gene assessed as reduction in microbial growth by CLSI based two-fold broth dilution method
Moraxella catarrhalis [21] = assay: Bactericidal activity against erythromycin-susceptible Moraxella catarrhalis 13L332 pretreated followed by subculture in absence of compound measured after 24 hrs; summary of the method: as §1
Haemophilus influenzae [22] = assay: Antibacterial activity against azithromycin-susceptible Haemophilus influenzae ATCC 49247 assessed as reduction in microbial growth by CLSI based two-fold broth dilution method
Streptococcus pyogenes [23] = assay: Selectivity ratio of MBC to MIC for Streptococcus pyogenes 12-207 expressing mef gene; summary of the method: as §1
Staphylococcus aureus [24] = assay: Bactericidal activity against MLS/methicillin-resistant Staphylococcus aureus PU 32 expressing inducible ermA gene pretreated followed by subculture in absence of compound measured after 24 hrs; summary of the method: as §3
Streptococcus pyogenes [25] = assay: Selectivity ratio of MBC to MIC for MLS-resistant Streptococcus pyogenes 12-206 expressing constitutive ermA gene; summary of the method: as §2
Streptococcus pneumoniae [26] = assay: Antibacterial activity against Streptococcus pneumoniae 07P390 expressing constitutive ermB gene assessed as reduction in microbial growth by CLSI based two-fold broth dilution method
Streptococcus pneumoniae [27] = assay: Selectivity ratio of MBC to MIC for erythromycin-susceptible Streptococcus pneumoniae ATCC49619; summary of the method: as §1
Staphylococcus aureus [28] = assay: Bactericidal activity against MLS-resistant Staphylococcus aureus PU 20 expressing constitutive ermC gene pretreated followed by subculture in absence of compound measured after 24 hrs; summary of the method: as §3
Haemophilus influenzae [29] = assay: Selectivity ratio of MBC to MIC for azithromycin-susceptible Haemophilus influenzae ATCC 49247; summary of the method: as §1

SMILES	MIC (Streptococcus pyogenes [1])	MBC (Streptococcus pneumoniae [4])	MBC (Streptococcus pneumoniae [5])	MIC (Streptococcus pneumoniae [6])	Selectivity ratio (Streptococcus pyogenes [7])	Selectivity ratio (Streptococcus pneumoniae [9])	MBC (Streptococcus pyogenes [10])	MBC (Streptococcus pneumoniae [12])	MIC (Staphylococcus aureus [13])	Selectivity ratio (Streptococcus pneumoniae [14])	Selectivity ratio (Staphylococcus aureus [15])	MIC (Streptococcus pneumoniae [17])	MBC (Haemophilus influenzae [19])	MIC (Staphylococcus aureus [20])	MIC (Haemophilus influenzae [22])	MBC (Staphylococcus aureus [24])	MIC (Streptococcus pneumoniae [26])	Selectivity ratio (Streptococcus pneumoniae [27])	MBC (Staphylococcus aureus [28])	Selectivity ratio (Haemophilus influenzae [29])	also measured
CC[C@H]1OC(=O)[C@@](C)(F)C(=O)[C@H](C)[C@@H](O[C@@H]2O[C@H](C)C[C@H](N(C)C)[C@H]2O)[C@](C)(OC/C=C/c2ccc3c(c2)c(=O)c(C(=O)NC)cn3CC)C[C@@H](C)/C(=N\OC)[C@H](C)[C@H]2OC(=O)O[C@@]21C	≤ 0.002 µg/mL	≤ 0.008 µg/mL	1 µg/mL (≈ 1.09 µM)	0.5 µg/mL	>=4	2	0.008 µg/mL (≈ 0.00874 µM)	> 0.25 µg/mL	> 256 µg/mL	>8	>8	≤ 0.008 µg/mL	> 256 µg/mL	0.25 µg/mL	256 µg/mL	> 2 µg/mL	0.031 µg/mL	–	–	–	MBC (Streptococcus pyogenes [2]): 0.25 µg/mL (≈ 0.273 µM); MIC (Streptococcus pyogenes [3]): ≤ 0.002 µg/mL; Selectivity ratio (Moraxella catarrhalis [8]): 8; MIC (Streptococcus pyogenes [11]): 0.062 µg/mL; MIC (Moraxella catarrhalis [16]): 0.5 µg/mL; MBC (Streptococcus pyogenes [18]): > 0.016 µg/mL; MBC (Moraxella catarrhalis [21]): 4 µg/mL (≈ 4.37 µM); Selectivity ratio (Streptococcus pyogenes [23]): 4; Selectivity ratio (Streptococcus pyogenes [25]): >8
CC[C@H]1OC(=O)[C@@](C)(F)C(=O)[C@H](C)[C@@H](O[C@@H]2O[C@H](C)C[C@H](N(C)C)[C@H]2O)[C@](C)(OC/C=C/c2ccc3[nH]ccc(=O)c3c2)C[C@@H](C)/C(=N\OC)[C@H](C)[C@H]2OC(=O)O[C@@]21C	0.125 µg/mL	0.062 µg/mL (≈ 0.0747 µM)	4 µg/mL (≈ 4.82 µM)	2 µg/mL	8	2	1 µg/mL (≈ 1.2 µM)	1 µg/mL (≈ 1.2 µM)	256 µg/mL	4	8	0.062 µg/mL	16 µg/mL (≈ 19.3 µM)	1 µg/mL	8 µg/mL	8 µg/mL (≈ 9.64 µM)	0.25 µg/mL	1	> 256 µg/mL	2	–
CC[C@H]1OC(=O)[C@@](C)(F)C(=O)[C@H](C)[C@@H](O[C@@H]2O[C@H](C)C[C@H](N(C)C)[C@H]2O)[C@](C)(OC)C[C@@H](C)/C(=N\OC/C=C/c2ccc3[nH]cc(C(=O)O)c(=O)c3c2)[C@H](C)[C@H]2OC(=O)O[C@@]21C	0.016 µg/mL	0.125 µg/mL (≈ 0.143 µM)	4 µg/mL (≈ 4.58 µM)	2 µg/mL	>8	2	> 0.125 µg/mL	16 µg/mL (≈ 18.3 µM)	256 µg/mL	4	8	0.125 µg/mL	32 µg/mL (≈ 36.6 µM)	2 µg/mL	32 µg/mL	16 µg/mL (≈ 18.3 µM)	4 µg/mL	1	> 256 µg/mL	1	–
CC[C@H]1OC(=O)[C@@](C)(F)C(=O)[C@H](C)[C@@H](O[C@@H]2O[C@H](C)C[C@H](N(C)C)[C@H]2O)[C@](C)(OC)C[C@@H](C)/C(=N\OCC#Cc2ccc3[nH]ccc(=O)c3c2)[C@H](C)[C@H]2OC(=O)O[C@@]21C	≤ 0.008 µg/mL	0.125 µg/mL (≈ 0.151 µM)	4 µg/mL (≈ 4.83 µM)	4 µg/mL	>8	1	> 0.062 µg/mL	32 µg/mL (≈ 38.6 µM)	256 µg/mL	2	8	0.062 µg/mL	16 µg/mL (≈ 19.3 µM)	1 µg/mL	16 µg/mL	8 µg/mL (≈ 9.66 µM)	16 µg/mL	2	> 256 µg/mL	1	–
CC[C@H]1OC(=O)[C@H](C)[C@@H](O[C@H]2C[C@@](C)(OC)[C@@H](O)[C@H](C)O2)[C@H](C)[C@@H](O[C@@H]2O[C@H](C)C[C@H](N(C)C)[C@H]2O)[C@](C)(O)C[C@@H](C)CN(C)[C@H](C)[C@@H](O)[C@]1(C)O [AZITHROMYCIN]	8 µg/mL	0.25 µg/mL (≈ 0.334 µM)	16 µg/mL (≈ 21.4 µM)	8 µg/mL	>8	2	> 64 µg/mL	> 256 µg/mL	> 256 µg/mL	–	1	0.062 µg/mL	8 µg/mL (≈ 10.7 µM)	32 µg/mL	2 µg/mL	32 µg/mL (≈ 42.7 µM)	256 µg/mL	4	–	4	MBC (Streptococcus pyogenes [2]): 16 µg/mL (≈ 21.4 µM); MIC (Streptococcus pyogenes [3]): > 256 µg/mL; Selectivity ratio (Moraxella catarrhalis [8]): 8; MIC (Streptococcus pyogenes [11]): 16 µg/mL; MIC (Moraxella catarrhalis [16]): 0.031 µg/mL; MBC (Moraxella catarrhalis [21]): 0.25 µg/mL (≈ 0.334 µM); Selectivity ratio (Streptococcus pyogenes [23]): 1
O=C(O)c1cn(C2CC2)c2cc(N3CCNCC3)c(F)cc2c1=O [CIPROFLOXACIN]	–	2 µg/mL (≈ 6.04 µM)	4 µg/mL (≈ 12.1 µM)	–	–	–	0.5 to 2 µg/mL (≈ 1.51 to 6.04 µM)	4 µg/mL (≈ 12.1 µM)	–	–	–	–	0.004 to 0.008 µg/mL (≈ 0.0121 to 0.0241 µM)	–	–	> 256 µg/mL	–	–	> 256 µg/mL	–	MBC (Streptococcus pyogenes [2]): 2 µg/mL (≈ 6.04 µM); MBC (Streptococcus pyogenes [18]): > 1 µg/mL
